Measured values reported in ChEMBL document CHEMBL1158761, “Globosumones A-C, cytotoxic orsellinic acid esters from the Sonoran desert endophytic fungus Chaetomium globosum” (J Nat Prod, 2005).
pIC50: −log10 of the molar value. Activity calls are given as the source filed them. The rule behind the calls is not given here.

Columns and labels:
NCI-H460 [1] = test: Cytotoxicity against human NCI-H460 cells by MTT assay; assay type: functional, cell-based
How it was run: (§1)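 Cells were exposed to samples dissolved in DMSO for 72 h in RPMI-1640 medium with 10% fetal bovine serum. Inhibition of proliferation was read by the tetrazolium-based colorimetric MTT viability assay. The panel comprised NCI-H460 lung, MCF-7 breast, SF-268 glioma and MIA Pa Ca-2 pancreatic carcinoma lines, plus normal primary WI-38 fibroblasts.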

[2] = Cytotoxicity against human WI38 cells; assay type: cell-based; conditions: WI-38; how it was run: as §1
MCF7 [3] = test: Cytotoxicity against human MCF7 cells by MTT assay; assay type: functional, cell-based; how it was run: as §1
MIA PaCa-2 [4] = test: Cytotoxicity against human MIAPaCa2 cells; assay type: functional, cell-based; how it was run: as §1
SF-268 [5] = test: Cytotoxicity against human SF268 cells; assay type: functional, cell-based; how it was run: as §1
MIA PaCa-2 [6] = test: Cytotoxicity against human MIAPaCa2 cells at 10 ug/mL; assay type: functional, cell-based
NCI-H460 [7] = test: Cytotoxicity against human NCI-H460 cells at 10 ug/mL by MTT assay; assay type: functional, cell-based
[8] = Cytotoxicity against human WI38 cells at 10 ug/mL; assay type: cell-based; conditions: wi-38
SF-268 [9] = test: Cytotoxicity against human SF268 cells at 10 ug/mL; assay type: functional, cell-based
MCF7 [10] = test: Cytotoxicity against human MCF7 cells at 10 ug/mL by MTT assay; assay type: functional, cell-based

SMILES | pIC50 (NCI-H460 [1]) | pIC50 [2] | pIC50 (MCF7 [3]) | pIC50 (MIA PaCa-2 [4]) | pIC50 (SF-268 [5]) | Activity (MIA PaCa-2 [6]) | Activity (NCI-H460 [7]) | Activity [8] | Activity (SF-268 [9]) | Activity (MCF7 [10])
COc1cccc2c1C(=O)c1c(O)c3c(c(O)c1C2=O)C[C@@](O)(C(=O)CO)C[C@@H]3O[C@H]1C[C@H](N)[C@H](O)[C@H](C)O1 [DOXORUBICIN] | 8.00 | 6.52 |  |  |  |  |  |  |  | 
C/C=C/C(=O)COC(=O)c1c(C)cc(O)cc1O [GLOBOSUMONE A] | 5.19 | 4.89 | 4.67 | 4.97 | 5.06 |  |  |  |  | 
Cc1cc(O)cc(O)c1C(=O)OCC(=O)C[C@H](C)O [GLOBOSUMONE B] | 4.61 | 4.85 | 4.66 | 4.52 | 4.54 |  |  |  |  | 
Cc1cc(O)cc(O)c1C(=O)OCC(=O)[C@@H](O)[C@H](C)O [GLOBOSUMONE C] |  |  |  |  |  | inactive | inactive | Not Active | inactive | inactive
Cc1cc(O)cc(O)c1C(=O)O [ORSELLINIC ACID] |  |  |  |  |  | inactive | inactive | Not Active | inactive | inactive
C/C=C/C1OC2=C(C(=O)C[C@H](C)O2)C(=O)[C@@H]1O (some centres not stated) [TRICHODION] |  |  |  |  |  | inactive | inactive | Not Active | inactive | inactive
